Source: PubChem BioAssay
Sampled rows, rich in hits. Any-hit rate of the full collection: about 2.5%.
FGF22 binding: FGF22 (human) thermal shift binding; actives 1.5% (n = 340,000); Q9HCT0; recombinant FGF22 thermal shift, SYPRO orange fluorescence; percent of sucrose octasulfate shift, DMSO zero; activity (Tm shift, normalised), % at 9.99 µM;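 active = mean Tm shift, scaled 0 neutral to 100 positive control, at about 1.3% or above, every replicate too, limit read from the data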
E-sel inducer: E-selectin induction on HUVECs; P16581; HUVEC E-selectin immunofluorescence imaging; normalized: neutral wells 0, TNF-alpha wells 100; activation, % at 7.58 µM; actives 0.37% (n = 260,000); AID 686992;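 active = mean E-selectin-positive cell signal at least 10% of the positive control, reached in at least 60% of replicates, without over 20% cell loss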
Target sequence (P16581 whole entry, looked up): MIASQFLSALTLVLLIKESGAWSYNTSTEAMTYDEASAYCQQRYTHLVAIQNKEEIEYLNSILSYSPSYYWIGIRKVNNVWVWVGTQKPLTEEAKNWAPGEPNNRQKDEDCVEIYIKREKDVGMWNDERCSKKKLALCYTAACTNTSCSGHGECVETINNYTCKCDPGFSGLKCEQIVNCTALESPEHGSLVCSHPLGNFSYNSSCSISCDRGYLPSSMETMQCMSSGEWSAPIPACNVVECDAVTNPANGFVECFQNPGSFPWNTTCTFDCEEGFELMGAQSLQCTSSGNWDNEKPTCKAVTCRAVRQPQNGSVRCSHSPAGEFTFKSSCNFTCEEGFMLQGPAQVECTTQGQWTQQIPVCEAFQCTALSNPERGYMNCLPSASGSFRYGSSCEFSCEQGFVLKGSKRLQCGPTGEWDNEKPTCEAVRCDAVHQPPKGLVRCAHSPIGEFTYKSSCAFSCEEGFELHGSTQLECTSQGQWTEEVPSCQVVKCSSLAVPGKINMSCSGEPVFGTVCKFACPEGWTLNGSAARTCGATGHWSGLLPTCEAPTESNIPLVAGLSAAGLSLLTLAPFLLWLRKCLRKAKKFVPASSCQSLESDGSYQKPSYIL
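Assay system: HUVEC, human umbilical vein endothelial cells / Amount: 3,000 HUVEC/well / Controls: TNF-alpha positive control, DMSO neutral control / Compound dosing: single concentration / Medium: EGM-2 over gelatin coat / Evaluation: percent E-selectin-positive cells / Signal: immunofluorescence imaging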
SIRT5 inh: blocks human SIRT5 desuccinylation of peptide | Purified SirT5, succinyl-peptide AMC, trypsin-coupled fluorescence | Q9NXA8 | actives 1.1% (n = 330,000) | inhibition, % at 15 µM; in the data active = inhibition above about 15%
S100A4 inh HTS: inhibitors of human S100A4 binding to myosin IIA peptide; P26447; S100A4/TAMRA-MyoIIA peptide fluorescence polarization; inhibition, % at 10.7 µM; actives 0.14% (n = 360,000);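 active = mean inhibition of at least 70% across replicates, with every replicate also reaching that level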
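Assay system: human S100A4 monomer with TAMRA-labelled myosin IIA peptide / Buffer or medium: Calcium-containing HEPES buffer, pH 7.2 / Reagent: TAMRA-labelled myosin IIA heavy-chain peptide probe, 5 nM / Compound: one dose per compound / Timing: polarization read 5 min after assay mix addition, stable 5–60 min / Benchmarks: neutral control DMSO, positive control TFP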
miR-122 sensor: blocks miR-122 activity in Huh7 sensor cells | AID 602342 | Huh7 miR-122 Renilla luciferase sensor, 48 h; neutral wells = 0, positive control = 100 | actives 0.3% (n = 340,000) | activation (reporter increase), % at 12.5 µM;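 active = mean replicate activation score at least 90 and every replicate individually at or above 90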;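 also: higher luciferase means less miR-122 activity so hits act as miR-122 inhibitors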
Numbers stand for hits; n = inactive; u = inconclusive; x = no result shown; ! = not active in a repeat; [ ] = remark or other dose.

SMILES | FGF22 binding | E-sel inducer | SIRT5 inh | S100A4 inh HTS | miR-122 sensor
Cc1cc(C)cc(NS(=O)(=O)c2ccc3c(c2)C(C)(C)C(=O)N3C)c1 | n | n | x | n | 107
CCN(CC)c1ccc(C(=O)NNC(=O)CCl)cc1 | 44.2 | n | n | n | n
Cn1cnc(CCNC(=O)C[C@@H]2CC[C@H]3[C@@H](COC[C@@H](O)CN3C(=O)C3CC3)O2)c1 | n | n | n | 81 | n
COc1ccc(/C=C(/C#N)S(=O)(=O)c2ccc(C)cc2)cc1 | x | x | x | x | n
Cc1cccc(CN2CCc3c([nH]c4ccccc34)C2CC(C)C)n1 (stereo not given) | n | n | n | n | n
COc1ccc(S(=O)(=O)N(C)C[C@H]2Oc3ccc(NS(=O)(=O)c4ccccc4)cc3CC(=O)N([C@H](C)CO)C[C@@H]2C)cc1 | n | n | 16.8 | n | n
O=C(Nc1cccc(O)c1)c1ccc(C(F)(F)F)cc1 | x | x | n | n | n
COc1ccc(NS(=O)(=O)c2ccc3oc(=O)ccc3c2)cc1 | n | n | n | n | n
C[C@@H]1CN([C@H](C)CO)S(=O)(=O)c2ccc(C3=CCCCC3)cc2O[C@H]1CN(C)C(=O)c1ccc(F)cc1 | n | n | n | n | n
C[C@H](CO)N1C[C@H](C)[C@H](CN(C)Cc2ccc(C(=O)Nc3ccccc3N)cc2)Oc2ccc(N(C)C)cc2CC1=O | n | n | n | n | 355.3[16.7 µM]
Cc1cc(Oc2ccc(=O)n(C)n2)nc(SCc2ccccc2)n1 | 43.3 | n | n | n | x
CC(=O)C[C@@H](O)CC(=O)[C@@H]1OC(=O)CCCCC/C=C/Cc2ccccc21 | n | n | 24.4 | n | n
O=C(NC1CCS(=O)(=O)C1)c1cccc(S(=O)(=O)N2CCCCCC2)c1 (stereo not given) | n | n | n | n | x
CN1[C@@H]2c3ccc(-c4ccc(F)cc4)c(=O)n3C[C@H]1[C@H](CO)[C@H]2C(=O)N1CCCCC1 | n | n | n | u | x
CCN(C[C@H]1N[C@@](CC)(C(=O)OC)[C@H]2C(=O)N(C)C(=O)[C@@H]12)C(=O)c1ccc(F)cc1 | n | n | x | n | x
O=S(=O)(Nc1cc(S(=O)(=O)N2CCOCC2)ccc1N1CCOCC1)c1ccc2c(c1)OCCO2 | 44 | x | n | n | x
CCCC(=O)Nc1ccc2c(c1)OC[C@@H](C)N(C(=O)CN1CCOCC1)C[C@@H](C)[C@H](OC)CN(C)C2=O | n | n | n | n | x
CCCNC(=O)N(C)C[C@H]1Oc2cc(C#C[C@H](C)O)ccc2S(=O)(=O)N([C@@H](C)CO)C[C@@H]1C | n | n | 18.1 | n | n
O=[N+]([O-])c1ccc(S(=O)(=O)N2CCN(c3ccccn3)CC2)cc1 | 43 | n | x | n | x
O=C(C[C@H]1CC[C@H]2[C@@H](COC[C@@H](O)CN2Cc2cccc(Cl)c2)O1)N1CCCCC1 | n | n | 18.6 | n | n
COc1ccc(-c2ccc3c(c2)C2CC3CCN2Cc2ccc(OC(F)(F)F)cc2)cc1 (stereo not given) | 43 | n | x | n | x
CCC(=O)Nc1ccc2c(c1)OC[C@@H](C)N(C(=O)c1ccc(F)cc1)C[C@@H](C)[C@@H](OC)CN(C)C2=O | n | n | n | n | x
CC(=O)N(C)C[C@H]1Oc2cc(C#Cc3ccncc3)ccc2S(=O)(=O)N([C@H](C)CO)C[C@@H]1C | n | n | n | n | n
C[C@H](CO)N1C[C@H](C)[C@@H](CN(C)CC2CCCCC2)Oc2ccc(NS(=O)(=O)c3ccc(Cl)cc3)cc2CC1=O | n | n | 17.7 | n | n
CNS(=O)(=O)c1ccc(NC(=O)c2cnn3c(C(F)F)cc(-c4ccccc4)nc23)cc1 | 43 | x | n | n | n
SMILES | FGF22 binding | E-sel inducer | SIRT5 inh | S100A4 inh HTS | miR-122 sensor
C=C[C@@H](COC(C)=O)N(Cc1ccccc1[N+](=O)[O-])S(=O)(=O)c1ccc(Br)cc1 | n | x | n | n | x
CC=Cc1ccc2n(c1=O)C[C@H]1[C@H](CO)[C@@H](C(=O)NCCc3ccncc3)[C@@H]2N1CCc1ccccc1 (mixture of isomers) | x | n | n | n | x
COc1ccc(CN2C[C@@H](O)COC[C@H]3O[C@H](CC(=O)N4CCc5ccccc5C4)CC[C@@H]32)cc1 | n | n | n | n | n
C[C@@H]1CCCCO[C@H](CN(C)C(=O)c2ccccc2)[C@@H](C)CN([C@@H](C)CO)C(=O)c2cc(NC(=O)NC3CCCCC3)ccc2O1 | n | n | n | n | n
COc1ccc(C(=O)Nc2ccc3c(c2)C(=O)N(C)C[C@H](OC)[C@@H](C)CN[C@H](C)CO3)cc1 | n | n | n | n | n
CCN(CC)CCOCCn1c(C)ccc1C | 43 | n | x | n | x
CCOC(=O)C1(CCOc2ccccc2)CCN(Cc2ccncc2)CC1 | n | x | n | n | n
CN(C)/C=C(\C=O)c1ncc(C(F)(F)F)cc1Cl | 43.0 | n | n | n | x
O=C(c1cccnc1)N1CC2(C1)[C@@H](c1ccccc1)[C@@H](CO)N2C(=O)c1cccnc1 | x | n | n | n | x
Cc1cc(Cn2nnc3ccccc32)c(O)c(C(C)(C)C)c1 | n | n | x | n | 133.6
Cn1nnnc1SCC(=O)N(C1CCCCC1)C1CCS(=O)(=O)C1 (stereo not given) | 43.2 | x | n | n | x
C[C@@H]1CN([C@@H](C)CO)C(=O)Cc2cc(NS(=O)(=O)c3ccc(Cl)cc3)ccc2O[C@@H]1CN(C)Cc1ccc(C(F)(F)F)cc1 | n | n | n | n | n
NC(=O)N/N=C/c1ccccc1OC(=O)c1ccccc1Br | 42.9 | x | n | n | x
CC1CCC(NC(=O)CN2C(=O)NC3(CCCCCC3)C2=O)CC1 (stereo not given) | n | n | 16.4 | n | x
COc1ccc(NC(=O)N(C)C[C@@H]2Oc3c(NS(=O)(=O)c4cn(C)cn4)cccc3C(=O)N([C@@H](C)CO)C[C@H]2C)cc1 | n | 28 | n | n | n
C/C=C/c1ccc([C@@H]2[C@@H](CO)N[C@@H]2CN(CC(C)C)C(=O)c2ccccn2)cc1 | n | n | 18 | x | n
COc1ccc(-n2c(CNC(=O)COc3ccc(Cl)cc3)n[nH]c2=S)cc1 | n | x | n | n | n
CC(=O)c1c(C)[n+]([O-])c2ccc3c(non3O)c12 | n | n | n | n | x
C[C@@H]1CN([C@@H](C)CO)C(=O)c2cc(NC(=O)CCC(F)(F)F)ccc2O[C@@H](C)CCCCO[C@@H]1CN(C)C | x | n | x | x | n
COc1cccc(CN2CCN(Cc3cc4ccccc4[nH]3)CC2CCO)c1 (stereo not given) | n | x | n | n | n
O=C(COC(=O)CCC(=O)c1ccc(Cl)cc1)NCc1ccc(F)cc1 | 43.1 | x | x | n | n
